Laboratory results from PMC5845419 (RMD Open, 2018).
Entries after “also recorded” stand apart in the source; their conditions may differ. Read-outs that look alike come from different tables or passages of the source. One block for each molecule: values may come before it.

What was measured:
[1] = system: serum urate (sUA); test: Serum urate; assay type: in vivo, human; details: 7 days, adults with gout
How it was run: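 Adults with gout, 7-day periods; second dose of twice-daily regimen given after evening meal ~10 hours after first. Serum sampled at preset intervals on baseline (day −1) and days 7–35; non-ULT subjects started colchicine ~day −7. Emax as maximum per cent sUA change from baseline; mixed-effects model (sequence, treatment fixed; subject random; baseline covariate) giving least-squares means.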

[2] = assay type: in vivo, human
How it was run: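 Adults with gout, open-label, randomised by incomplete block design; 7-day treatment periods, oral dosing ~30 min after standardised breakfast. Serial plasma samples on days 7–35 and timed total-catch urine (1-hour rising to 2- or 10-hour intervals) with scheduled water intake. Plasma by protein precipitation, urine diluted with water; LC-MS/MS. Mixed-effects model (treatment fixed, subject random); geometric means.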

[3] = single oral 10 mg dose, healthy volunteers; cited from earlier work
[4] = Safety and tolerability, phase IIa study in adults with gout; assay type: in vivo, human; details: all dose combinations of verinurad (2.5–20 mg) and allopurinol 300 mg once daily
[5] = allopurinol 600 mg once daily vs 300 mg twice daily
[6] = verinurad 2.5 mg + allopurinol 300 mg once daily
[7] = verinurad 20 mg + allopurinol 300 mg once daily

least-squares geometric mean ratio (90% CI), allopurinol Cmax [2, 5]: 204 (162 to 257)
change of allopurinol Ae0–24 and CLR0–24 by verinurad ([2]; verinurad at any dose (2.5–20 mg) + allopurinol 300 mg once daily): generally unchanged
SMILES: Oc1ncnc2[nH]ncc12 [allopurinol, reference compound]
least-squares mean Emax (maximum per cent decrease in sUA from baseline) ([1]; allopurinol 300 mg once daily alone): 40%
least-squares mean Emax (maximum per cent decrease in sUA from baseline) ([1]; allopurinol 300 mg twice daily alone): 54%
least-squares mean Emax (maximum per cent decrease in sUA from baseline) ([1]; allopurinol 600 mg once daily alone): 54%

least-squares geometric mean ratio (90% CI), oxypurinol Cmax [2, 5]: 122 (103 to 146)
SMILES: O=c1[nH]c(=O)c2c[nH]nc2[nH]1 [oxypurinol]

SMILES: CC(C)(Sc1ccncc1-c1ccc(C#N)c2ccccc12)C(=O)O [verinurad]
fraction of dose absorbed [3]: ~ 64%
median time to maximum observed plasma concentration (Tmax) [3]: 0.5 h
terminal half-life [3]: 15 h
tolerability [4]: generally well tolerated
tolerability ([4]; listed as Verinurad): well tolerated
least-squares mean Emax (maximum per cent decrease in sUA from baseline) [1, 6]: 47%
least-squares mean Emax (maximum per cent decrease in sUA from baseline) ([1]; verinurad 5 mg + allopurinol 300 mg once daily): 59%
least-squares mean Emax (maximum per cent decrease in sUA from baseline) ([1]; verinurad 7.5 mg + allopurinol 300 mg once daily): 60%
least-squares mean Emax (maximum per cent decrease in sUA from baseline) ([1]; verinurad 10 mg + allopurinol 300 mg once daily): 67%
least-squares mean Emax (maximum per cent decrease in sUA from baseline) ([1]; verinurad 15 mg + allopurinol 300 mg once daily): 68%
least-squares mean Emax (maximum per cent decrease in sUA from baseline) [1, 7]: 74%
Tmax ([2]; human, plasma, oral, median Tmax, range across verinurad doses 2.5–20 mg in combination with allopurinol 300 mg once daily): 3 to 3.97 h
Ae0–24 (amount excreted in urine) [2, 6]: 17.8 µg
Ae0–24 (amount excreted in urine) [2, 7]: 165 µg
effect of verinurad on plasma PK of allopurinol ([2]; verinurad 2.5–20 mg + allopurinol 300 mg once daily): no effect; also recorded: did not affect
